Measured values from ChEMBL document CHEMBL2177087, “Bivalent ligands targeting multiple pathological factors involved in Alzheimer's disease” (ACS Med Chem Lett, 2012).
Blank lines part the entries; values can stand above or below the molecule they belong to. Calls of active or inactive are those of the source. No cut-off for these calls is given here.

Experiments:
[1] = tested on: MC65; test: Neuroprotective activity in tetracycline-removed human MC65 cells assessed as protection against amyloid beta aggregate-induced cytotoxicity at 0.3 uM after 72 hrs by MTT assay; assay type: functional, cell-based
Summary of the method: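 Single-concentration screen: MC65 cells given 0.3 μM compound under +TC or −TC conditions for 72 h, viability read by MTT. Reported as mean percentage viability (n = 3) relative to parallel +TC cultures at 100%; error bars SEM.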

[2] = Neuroprotective activity in tetracycline-removed human MC65 cells assessed as protection against amyloid beta aggregate-induced cytotoxicity after 72 hrs by MTT assay; assay type: functional, cell-based; conditions: MC65, 72 h
Summary of the method: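 MC65 cells kept in +TC or −TC medium with compound across a concentration series for 72 h; viability by MTT. Mean percentage viability (n = 3), parallel +TC cultures as 100%, SEM error bars; EC50 taken from dose–response.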

[3] = tested on: MC65; test: Antioxidant activity in tetracycline-removed human MC65 cells assessed as suppression of oxidative stress at 0.1 to 3 uM after 48 hrs by DCFH-DA assay; assay type: functional, cell-based
Summary of the method: (§1)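 MC65 human neuroblastoma cells dosed under +TC or −TC (TC withdrawn) for 48 h, then loaded with 25 μM DCFH-DA. Cellular fluorescence measured by flow cytometry. Expressed as mean percentage of fluorescence intensity (n = 3), parallel +TC cultures set at 100%; error bars SEM.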

[4] = tested on: MC65; test: Effect on C99 expression in tetracycline-removed human MC65 cells at 0.3 to 1 uM after 30 hrs by Western blot analysis; assay type: functional, cell-based
[5] = tested on: MC65; test: Inhibition of amyloid beta oligomer production in tetracycline-removed human MC65 cells after 30 hrs by Western blot analysis; assay type: functional, cell-based
Summary of the method: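 Compounds added immediately after tetracycline removal, MC65 cells cultured 30 h. Lysates Western blotted with 6E10 antibody; three oligomer bands quantified by densitometry, normalized to α-tubulin, and expressed relative to −TC control set at 100%. Image from one of two independent experiments.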

[6] = tested on: MC65; test: Antioxidant activity in tetracycline-removed human MC65 cells assessed as suppression of oxidative stress after 48 hrs by DCFH-DA assay; assay type: functional, cell-based; summary of the method: as §1
[7] = Binding affinity to Zn2+ assessed as formation of metal complexes at 50 uM after 10 mins by UV-vis spectrum analysis; assay type: physicochemical
Summary of the method: (§2)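 50 μM compound incubated with 60 μM CuSO4, FeCl2 or ZnCl2 at room temperature for 10 min. UV−vis spectrum recorded from 300 to 550 nm; complexation judged from spectral change versus metal-free spectrum.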

[8] = Antioxidant activity in tetracycline-removed human MC65 cells assessed as suppression of oxidative stress at 0.1 uM after 48 hrs by DCFH-DA assay; assay type: functional; summary of the method: as §1
[9] = Binding affinity to Fe2+ assessed as formation of metal complexes at 50 uM after 10 mins by UV-vis spectrum analysis; assay type: physicochemical; summary of the method: as §2
[10] = Binding affinity to Cu2+ assessed as formation of metal complexes at 50 uM after 10 mins by UV-vis spectrum analysis; assay type: physicochemical; summary of the method: as §2

SMILES: COc1cc(/C=C/C(=O)/C(Cc2cn(CCCCCCNC(=O)COCC(=O)NCCCCCCN[C@H]3CC[C@@]4(C)C(=CC[C@H]5[C@@H]6CC[C@H]([C@H](C)CCCC(C)C)[C@@]6(C)CC[C@@H]54)C3)nn2)=C(O)/C=C/c2ccc(O)c(OC)c2)ccc1O
Activity [1]: Active

SMILES: COc1cc(/C=C/C(=O)/C(Cc2cn(CCCCCCNC(=O)COCC(=O)NCCCCN[C@H]3CC[C@@]4(C)C(=CC[C@H]5[C@@H]6CC[C@H]([C@H](C)CCCC(C)C)[C@@]6(C)CC[C@@H]54)C3)nn2)=C(O)/C=C/c2ccc(O)c(OC)c2)ccc1O
EC50 [2]: 300 nM
Activity [3]: Active
Activity [1]: Active
Activity [4]: inactive
inhibition [5]: Dose-dependent effect

SMILES: COc1cc(/C=C/C(=O)/C=C(O)/C=C/c2ccc(OCc3cn(CCCCCCNC(=O)COCC(=O)NCCCCN[C@H]4CC[C@@]5(C)C(=CC[C@H]6[C@@H]7CC[C@H]([C@H](C)CCCC(C)C)[C@@]7(C)CC[C@@H]65)C4)nn3)c(OC)c2)ccc1O
Activity [1]: Active

SMILES: COc1cc(/C=C/C(=O)/C=C(O)/C=C/c2ccc(OCc3cn(CCCCCCNC(=O)COCC(=O)NCCCCCCN[C@H]4CC[C@@]5(C)C(=CC[C@H]6[C@@H]7CC[C@H]([C@H](C)CCCC(C)C)[C@@]7(C)CC[C@@H]65)C4)nn3)c(OC)c2)ccc1O
Activity [1]: Active

SMILES: COc1cc(/C=C/C(=O)/C=C(O)/C=C/c2ccc(OCc3cn(CCCCNC(=O)COCC(=O)NCCCCN[C@H]4CC[C@@]5(C)C(=CC[C@H]6[C@@H]7CC[C@H]([C@H](C)CCCC(C)C)[C@@]7(C)CC[C@@H]65)C4)nn3)c(OC)c2)ccc1O
Activity [1]: Active

SMILES: COc1cc(/C=C/C(=O)/C=C(O)/C=C/c2ccc(OCc3cn(CCNC(=O)COCC(=O)NCCCCN[C@H]4CC[C@@]5(C)C(=CC[C@H]6[C@@H]7CC[C@H]([C@H](C)CCCC(C)C)[C@@]7(C)CC[C@@H]65)C4)nn3)c(OC)c2)ccc1O
Activity [1]: Active

SMILES: COc1cc(/C=C/C(=O)/C=C(O)/C=C/c2ccc(OCc3cn(CCCC(=O)NCCCCN[C@H]4CC[C@@]5(C)C(=CC[C@H]6[C@@H]7CC[C@H]([C@H](C)CCCC(C)C)[C@@]7(C)CC[C@@H]65)C4)nn3)c(OC)c2)ccc1O
Activity [1]: Active

SMILES: COc1cc(/C=C/C(=O)/C(Cc2cn(CCCCNC(=O)COCC(=O)NCCCCN[C@H]3CC[C@@]4(C)C(=CC[C@H]5[C@@H]6CC[C@H]([C@H](C)CCCC(C)C)[C@@]6(C)CC[C@@H]54)C3)nn2)=C(O)/C=C/c2ccc(O)c(OC)c2)ccc1O
EC50 [2]: 160 nM
Activity [3]: Active
Activity [1]: Active
Activity [4]: inactive
inhibition [5]: Dose-dependent effect

SMILES: COc1cc(/C=C/C(=O)/C(Cc2cn(CCCC(=O)NCCCCN[C@H]3CC[C@@]4(C)C(=CC[C@H]5[C@@H]6CC[C@H]([C@H](C)CCCC(C)C)[C@@]6(C)CC[C@@H]54)C3)nn2)=C(O)/C=C/c2ccc(O)c(OC)c2)ccc1O
Activity [1]: Active

Activity [7]: Active
Activity [9]: Active
Activity [10]: Active
SMILES: COc1cc(/C=C/C(=O)/C(Cc2cn(CCNC(=O)COCC(=O)NCCCCN[C@H]3CC[C@@]4(C)C(=CC[C@H]5[C@@H]6CC[C@H]([C@H](C)CCCC(C)C)[C@@]6(C)CC[C@@H]54)C3)nn2)=C(O)/C=C/c2ccc(O)c(OC)c2)ccc1O
Activity [6]: Dose-dependent effect
EC50 [2]: 83 nM
Activity [8]: 35%
Activity [1]: Active
Activity [4]: inactive
inhibition [5]: Dose-dependent effect

Activity [7]: Not Active
Activity [9]: Active
Activity [10]: Active
SMILES: COc1cc(/C=C/C(=O)/C(Cc2cn(CCCCCCNC(=O)CCNC(=O)CCNC(=O)CO[C@H]3CC[C@@]4(C)C(=CC[C@H]5[C@@H]6CC[C@H]([C@H](C)CCCC(C)C)[C@@]6(C)CC[C@@H]54)C3)nn2)=C(O)/C=C/c2ccc(O)c(OC)c2)ccc1O
EC50 [2]: 3000 nM
